Experimental findings from ChEMBL document CHEMBL4049423, “Discovery of Novel 1,4-Diacylpiperazines as Selective and Cell-Active eIF4A3 Inhibitors” (J Med Chem, 2017) are described below.

Active and inactive are the calls of the source. The rule behind the calls is not given here.

Test [1] has as its target T1, Eukaryotic initiation factor 4A-III (Homo sapiens, UniProt P38919). Description: Inhibition of MLN51-induced full-length human recombinant His6-tagged eIF4A3 RNA dependent ATPase activity expressed in Escherichia coli BL21(DE3) using single stranded poly(U) RNA as substrate after 30 mins by ADP-Glo luminescence assay. The procedure, abridged: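 ADP-Glo luminescence read-out with 150 nM eIF4A3 plus an equimolar amount of MLN51. Substrates were 35 μM ATP and 1.5 μg/mL poly(U), both at Km. Buffer: 20 mM Tris-HCl pH 7.5, 2.5 mM MgCl2, 100 mM KCl, 1 mM DTT, 0.01% Tween20. Enzyme was added last to start the reaction, then incubated 30 min at room temperature. No-enzyme wells were taken as 100% inhibition and the complete reaction as 0%.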

The target of test [2] is T1, Eukaryotic initiation factor 4A-III. Description: Inhibition of eIF4A3 (unknown origin) expressed in HEK293T cells assessed as NMD suppression at 10 uM after 6 hrs by luciferase reporter gene assay relative to control. The test is classed as cell-based. The method in brief:
(§1)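 HEK293T cells were co-transfected (Lipofectamine LTX) with the pGL4.12 SV40-Luc2CP-BGG NMD reporter and a pRL-TK renilla control. After 24 h of transfection, cells were treated with compound for 6 h. Firefly/renilla luciferase ratio was measured by dual-luciferase assay and normalized to DMSO-treated cells, n = 2.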

Test [3] shares this target. Description: Inhibition of eIF4A3 (unknown origin) expressed in HEK293T cells assessed as NMD suppression at 3 uM after 6 hrs by luciferase reporter gene assay relative to control. The test is classed as cell-based. The procedure, abridged:
as §1
(In general: Reporter assays use an easily measured gene product as a stand-in for the process of interest.)

Test [4] has the same target. Description: Binding affinity to full-length human recombinant His6-tagged eIF4A3 expressed in Escherichia coli BL21(DE3) by surface plasmon resonance assay. The method in brief: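 eIF4A3 immobilized on CM7 chip by amine coupling (5000–10 000 RU) in HBS-P+ with 1 mM DTT. Binding run at 25 °C in 20 mM Tris-HCl pH 8.0, 150 mM NaCl, 0.2 mM TCEP, 0.02% P20, 1−2% DMSO. Compound injected at 6−12 concentrations for 60−120 s at 50 μL/min, dissociation followed 120−1200 s. Sensorgrams double-referenced, globally fitted to 1:1 model.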
For orientation: In SPR one partner is held on a chip, and binding of the other changes the refractive index at the surface.

Test [5] has the same target. Put plainly: Binding affinity to full-length human recombinant His6-tagged eIF4A3 expressed in Escherichia coli BL21(DE3) assessed as association rate constant by surface plasmon resonance assay. The method in brief: (§2)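 eIF4A3 amine-coupled to a CM7 sensor chip (5000–10 000 RU) in HBS-P+ with 1 mM DTT. Binding was run at 25 °C in 20 mM Tris-HCl pH 8.0, 150 mM NaCl, 0.2 mM TCEP, 0.02% P20 and 1–2% DMSO. Compound series of 6–12 concentrations were injected for 60–120 s at 50 μL/min, with dissociation followed for 120–1200 s. Sensorgrams were double-referenced and globally fitted to a 1:1 model.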

Test [6] shares this target. Put plainly: Binding affinity to full-length human recombinant His6-tagged eIF4A3 expressed in Escherichia coli BL21(DE3) assessed as dissociation rate constant by surface plasmon resonance assay. The procedure, abridged: as §2
The target is the same in test [7]. Description: Binding affinity to full-length human recombinant His6-tagged eIF4A3 expressed in Escherichia coli BL21(DE3) assessed as dissociation half life by surface plasmon resonance assay. The method in brief: as §2

T1 sequence (P38919 whole entry): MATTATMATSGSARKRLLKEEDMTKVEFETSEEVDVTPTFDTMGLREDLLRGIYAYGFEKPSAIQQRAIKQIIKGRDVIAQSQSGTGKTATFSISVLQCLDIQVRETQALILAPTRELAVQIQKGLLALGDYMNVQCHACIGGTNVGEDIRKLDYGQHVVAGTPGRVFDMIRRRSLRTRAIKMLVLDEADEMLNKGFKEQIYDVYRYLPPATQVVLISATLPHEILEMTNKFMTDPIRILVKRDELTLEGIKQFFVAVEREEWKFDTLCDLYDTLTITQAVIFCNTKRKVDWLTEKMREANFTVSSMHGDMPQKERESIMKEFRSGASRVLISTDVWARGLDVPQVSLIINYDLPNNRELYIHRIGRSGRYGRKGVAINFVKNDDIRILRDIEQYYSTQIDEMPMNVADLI

Broadly, the IC50 is the concentration that gives 50% inhibition. Take `O=C(c1cnc(-c2ccccc2)o1)N1CCN(C(=O)c2ccccc2Cl)C(c2ccc(Cl)cc2)C1` (configuration not stated): the IC50 in test [1] was more than 100000 nM.

As for `O=C(c1cnc(-c2ccccc2)o1)N1CCN(C(=O)c2ccc(Cl)cc2)C(C2CCCCC2)C1` (configuration not stated), in test [1], the IC50 is more than 100000 nM. Turning to `O=C(c1cnn2cccc(Br)c12)N1CCN(C(=O)c2ccc(Cl)cc2)C(c2ccc(Cl)cc2)C1` (configuration not stated), in test [1], the IC50 stood at 8900 nM. For the compound `O=C(c1ncc(-c2ccccc2)o1)N1CCN(C(=O)c2ccc(Cl)cc2)C(c2ccc(Cl)cc2)C1` (configuration not stated), the IC50 in test [1] is more than 100000 nM. For the compound `O=C(c1cnn2cc(Br)ccc12)N1CCN(C(=O)c2ccc(Cl)cc2)C(c2ccc(Cl)cc2)C1` (configuration not stated), in test [1], the IC50 came to 720 nM. In the case of `N#Cc1ccnc(-c2ncc(C(=O)N3CCN(C(=O)c4ccc(Br)cc4)C(c4ccc(Cl)cc4)C3)o2)c1` (configuration not stated), the IC50 in test [1] was 390 nM. The fold change (FC) in test [2] turned out to be 1.8. In addition, in test [3], the “NMD suppression activity (qualitative)” value was “Active”. On to `O=C(c1cnc(-c2ccccc2)o1)N1CCN(C(=O)c2ccc(Cl)cc2)C(c2ccc(Cl)cc2)C1` (configuration not stated), for which the IC50 in test [1] turned out to be 2200 nM. Regarding `Cc1c(C(=O)N2CCN(C(=O)c3ccc(Br)cc3)[C@H](c3ccc(Cl)cc3)C2)cnn1-c1cccc(C#N)c1`, in test [1], the IC50 is more than 100000 nM. The figures for the fold change (FC) in test [2] and in test [3] were 1.34 and 1.1, respectively. For orientation: Kd means a measure of binding affinity in units of concentration. Consider `O=C(c1cnn2cc(Br)ccc12)N1CCN(C(=O)c2ccc(Br)cc2)[C@H](c2ccc(Cl)cc2)C1`, for which the IC50 in test [1] worked out at 60000 nM. For the same compound, in test [4], the Kd stood at 16000 nM. For the same compound, the K in test [5] was found to be 1.5 ×10³ /M/s; in test [6] it was 2.4 ×10⁻² /s. In addition, in test [7], the T1/2 worked out at 0.477 min.

Regarding `O=C(c1cnc(-c2ccccc2)o1)N1CCN(C(=O)c2cccc(Cl)c2)C(c2ccc(Cl)cc2)C1` (configuration not stated), the IC50 in test [1] is more than 100000 nM. On the same count and under the same terms, the value for `O=C(c1coc(-c2ccccc2)n1)N1CCN(C(=O)c2ccc(Cl)cc2)C(c2ccc(Cl)cc2)C1` (configuration not stated) was 69000 nM; that for `O=C(c1c[nH]c2ccccc12)N1CCN(C(=O)c2ccc(Cl)cc2)C(c2ccc(Cl)cc2)C1` (configuration not stated) was 2300 nM; that for `Cc1c(C(=O)N2CCN(C(=O)c3ccc(Cl)cc3)C(c3ccc(Cl)cc3)C2)cnn1-c1ccccc1` (configuration not stated) was 1600 nM.

As to `O=C(c1cnn2c(Br)cccc12)N1CCN(C(=O)c2ccc(Cl)cc2)C(c2ccc(Cl)cc2)C1` (configuration not stated), the IC50 in test [1] came to 1900 nM.

With `N#Cc1ccccc1-c1ncc(C(=O)N2CCN(C(=O)c3ccc(Cl)cc3)C(c3ccc(Cl)cc3)C2)o1` (configuration not stated), in test [1], the IC50 amounted to 2100 nM. Take `O=C(c1cnc(-c2ccccc2)o1)N1CCCN(C(=O)c2ccc(Cl)cc2)C(c2ccc(Cl)cc2)C1` (configuration not stated): the IC50 in test [1] was more than 100000 nM. For `O=C1C(c2ccc(Cl)cc2)N(C(=O)c2ccc(Cl)cc2)CCN1Cc1cnc(-c2ccccc2)o1` (configuration not stated), in test [1], the IC50 was more than 100000 nM. With `O=C(c1cnn2cc(Br)ccc12)N1CCN(C(=O)c2ccc(Br)cc2)C(c2ccc(Cl)cc2)C1` (configuration not stated), the concentration for half-maximal inhibition (IC50) in test [1] stood at 420 nM. Moreover, in test [2], the fold change (FC) is 1.9. For the same compound, the “NMD suppression activity (qualitative)” value in test [3] was “Active”. Take `O=C(c1cnc(-c2ccccc2)o1)N1CCN(C(=O)c2ccc(Cl)cc2)C(c2ccccc2Cl)C1` (configuration not stated): the IC50 in test [1] was more than 100000 nM. Regarding `O=C(c1cnn(-c2ccccc2)c1)N1CCN(C(=O)c2ccc(Cl)cc2)C(c2ccc(Cl)cc2)C1` (configuration not stated), in test [1], the IC50 stood at 2400 nM.

As for `O=C(c1cnc(-c2ccccc2)o1)N1CCN(Cc2ccc(Cl)cc2)C(c2ccc(Cl)cc2)C1` (configuration not stated), the IC50 in test [1] is more than 100000 nM. On the same count and under the same terms, the value for `O=C(c1cnn2ccc(Br)cc12)N1CCN(C(=O)c2ccc(Cl)cc2)C(c2ccc(Cl)cc2)C1` (configuration not stated) was 830 nM; that for `N#Cc1ccc2c(C(=O)N3CCN(C(=O)c4ccc(Br)cc4)C(c4ccc(Cl)cc4)C3)cnn2c1` (configuration not stated) was 9000 nM; that for `O=C(c1cnc(-c2ccccc2)o1)N1CCN(C(=O)c2ccc(Cl)cc2)C(c2cccc(Cl)c2)C1` (configuration not stated) was more than 100000 nM. With `N#Cc1cccc(-c2ncc(C(=O)N3CCN(C(=O)c4ccc(Br)cc4)C(c4ccc(Cl)cc4)C3)o2)c1` (configuration not stated), the IC50 in test [1] is 360 nM. Also, in test [2], the fold change (FC) is 1.8. Also, in test [3], the “NMD suppression activity (qualitative)” value is “Active”. With `O=C(c1cnc(-c2ccccc2)o1)N1CCN(C(=O)c2ccccc2)C(c2ccc(Cl)cc2)C1` (configuration not stated), the IC50 in test [1] is 11000 nM. Still for that read-out and setting: as for `O=C(c1cnn2ccccc12)N1CCN(C(=O)c2ccc(Cl)cc2)C(c2ccc(Cl)cc2)C1` (configuration not stated), the figure is 1100 nM; as for `N#Cc1cccc(-c2ncc(C(=O)N3CCN(C(=O)c4ccc(Cl)cc4)C(c4ccc(Cl)cc4)C3)o2)c1` (configuration not stated), 600 nM. Consider `O=C(c1cnn2cc(Br)ccc12)N1CCN(C(=O)c2ccc(Br)cc2)[C@@H](c2ccc(Cl)cc2)C1`, for which the IC50 in test [1] amounted to 200 nM. Also, in test [4], the Kd amounted to 57 nM. Further, the results for the K in test [5] and in test [6] were 2.8 ×10⁴ /M/s and 1.6 ×10⁻³ /s, respectively. Also, the T1/2 in test [7] is 7.3 min. `O=C(c1ccc(Cl)cc1)N1CCN(Cc2cnc(-c3ccccc3)o2)CC1c1ccc(Cl)cc1` (configuration not stated): the IC50 in test [1] is more than 100000 nM. On to `COc1ccc2c(C(=O)N3CCN(C(=O)c4ccc(Br)cc4)C(c4ccc(Cl)cc4)C3)cnn2c1` (configuration not stated), for which the IC50 in test [1] worked out at 920 nM. Moreover, in test [2], the fold change (FC) was 1.7. In addition, the “NMD suppression activity (qualitative)” value in test [3] was “Active”. For the compound `O=C(c1cnc(-c2ccccc2)o1)N1CCN(C(=O)c2ccc(Br)cc2)C(c2ccc(Cl)cc2)C1` (configuration not stated), the IC50 in test [1] amounted to 660 nM. `C[C@H]1C[C@@]2(O[C@H]3C[C@H]4[C@@H]5CC[C@H]6C[C@H](O)CC[C@]6(C)[C@H]5[C@@H](O)C[C@]4(C)[C@H]3[C@@]2(C)O)OC1(C)C`: in test [4], the Activity result is “Dose-dependent effect”. As to `O=C(c1ccn(-c2ccccc2)n1)N1CCN(C(=O)c2ccc(Cl)cc2)C(c2ccc(Cl)cc2)C1` (configuration not stated), the IC50 in test [1] is more than 100000 nM. For `O=C(c1n[nH]c2ccccc12)N1CCN(C(=O)c2ccc(Cl)cc2)C(c2ccc(Cl)cc2)C1` (configuration not stated), the half-inhibitory concentration (IC50) in test [1] stood at 62000 nM. In the case of `Cc1c(C(=O)N2CCN(C(=O)c3ccc(Br)cc3)C(c3ccc(Cl)cc3)C2)cnn1-c1cccc(C#N)c1` (configuration not stated), the IC50 in test [1] is 580 nM. Also, the fold change (FC) in test [2] came to 2.3. Further, the “NMD suppression activity (qualitative)” value in test [3] was “Active”. Turning to `N#Cc1ccc(-c2ncc(C(=O)N3CCN(C(=O)c4ccc(Cl)cc4)C(c4ccc(Cl)cc4)C3)o2)cc1` (configuration not stated), the IC50 in test [1] came to 8400 nM.
